Data: publication PMC7688529 (British Journal of Clinical Pharmacology, 2020)
Read-outs that look alike come from different tables or passages of the source.

What was measured:
[1] = assay type: in vivo, human; conditions: for CVw of AUC0‐t / CVw of AUC0‐∞ / CVw of Cmax: intrasubject coefficient of variation; for Tmax: median (range)
Summary of the method: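 Healthy subjects; randomized crossover; single oral fasted dose of the 10 mg/40 mg macitentan/tadalafil FDC vs a free combination with US-sourced tadalafil; evaluated per group. Fluids withheld 1 h pre- to 1 h post-dose; observation 216–288 h. Macitentan/ACT-132577 by LC-MS/MS after acetonitrile/ethanol protein precipitation; tadalafil by LC-MS/MS after tert-butyl methyl ether extraction. Geometric mean ratios with 90% CI and intrasubject variability from a mixed-effects model.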

[2] = assay type: in vivo, human; conditions: for Ratio of geometric means (treatment A/B; 90% CI) of AUC0‐t / Ratio of geometric means (treatment A/B; 90% CI) of AUC0‐∞ / Ratio of geometric means (treatment A/B; 90% CI) of Cmax: FDC‐2 vs free combination (EU‐sourced tadalafil); for CVw of AUC0‐t / CVw of AUC0‐∞ / CVw of Cmax: FDC‐2 vs free combination, intrasubject coefficient of variation; for Cmax: Treatment A FDC (FDC‐2, 10 mg/40 mg), single dose, fasted, healthy subjects; for Cmax / half-life / AUC: geometric mean (95% CI)
Summary of the method: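 Healthy subjects randomized to A/B or B/A. Single oral dose: 10 mg/40 mg FDC, or macitentan 10 mg plus 2 × 20 mg EU-sourced tadalafil. Fasted ≥10 h pre- to 4 h post-dose. Blood (K3EDTA) from predose to 216 h; spun ~1500 g, 10 min, 4 ± 2°C; stored ≤ −75°C, light-protected. LC-MS/MS with isotope-labelled standards. Geometric mean ratios (90% CI) and CVw from mixed-effects model.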

[3] = Stability in human plasma samples; assay type: physicochemical
[4] = Study AC‐077‐101: safety and tolerability evaluation; assay type: in vivo, human; conditions: both studies AC‐077‐101 and AC‐077‐103; administered as FDC product or as a free combination
[5] = Group 1, FDC‐1 vs free combination (US‐sourced tadalafil)
[6] = Group 1, FDC‐1 vs free combination
[7] = Group 2, FDC‐2 vs free combination (US‐sourced tadalafil)
[8] = Group 2, FDC‐2 vs free combination
[9] = human, plasma, oral, Group 1, Treatment A FDC‐1 (macitentan/tadalafil 10 mg/40 mg), single dose, fasted, healthy subjects, geometric mean (95% CI)
[10] = human, plasma, oral, Group 2, Treatment B free combination (US‐sourced tadalafil), geometric mean (95% CI)
[11] = human, plasma, oral, t1/2, Group 1, Treatment B free combination (US‐sourced tadalafil), geometric mean (95% CI)
[12] = human, plasma, oral, t1/2, Group 2, Treatment A FDC‐2, geometric mean (95% CI)
[13] = human, plasma, oral, t1/2, Group 2, Treatment B free combination (US‐sourced tadalafil), geometric mean (95% CI)
[14] = human, plasma, oral, tmax, Group 1, Treatment A FDC‐1
[15] = human, plasma, oral, tmax, Group 1, Treatment B free combination (US‐sourced tadalafil)
[16] = human, plasma, oral, tmax, Group 2, Treatment A FDC‐2
[17] = human, plasma, oral, tmax, Group 2, Treatment B free combination (US‐sourced tadalafil)
[18] = Treatment B free combination (EU‐sourced tadalafil), median (range)
[19] = human, plasma, oral, t1/2, Treatment A FDC (FDC‐2)
[20] = human, plasma, oral, t1/2, Treatment B free combination (EU‐sourced tadalafil)
[21] = human, plasma, oral, t1/2, Group 1, Treatment A FDC‐1, geometric mean (95% CI)

NS(=O)(=O)Nc1ncnc(OCCOc2ncc(Br)cn2)c1-c1ccc(Br)cc1 [ACT‐132577]
Geometric means ratio (treatment A/B; 90% CI) of AUC0‐t [1, 5]: 0.9826(0.9550, 1.0110) | Geometric means ratio (treatment A/B; 90% CI) of AUC0‐∞ [1, 5]: 0.9836(0.9572, 1.0107) | Geometric means ratio (treatment A/B; 90% CI) of Cmax [1, 5]: 0.9935 (0.9616, 1.0264) | CVw of AUC0‐t [1, 6]: 9.03% | CVw of AUC0‐∞ [1, 6]: 8.61% | CVw of Cmax [1, 6]: 10.32% | AUC higher after FDC‐2 than after free combination ([1]; Group 2): ~9% | Cmax higher after FDC‐2 than after free combination ([1]; Group 2): approximately 10% | Geometric means ratio (treatment A/B; 90% CI) of AUC0‐t [1, 7]: 1.0925 (1.0545, 1.1319) | Geometric means ratio (treatment A/B; 90% CI) of AUC0‐∞ [1, 7]: 1.0884 (1.0502, 1.1281) | Geometric means ratio (treatment A/B; 90% CI) of Cmax [1, 7]: 1.0983 (1.0470, 1.1520) | CVw of AUC0‐t [1, 8]: 11.20% | CVw of AUC0‐∞ [1, 8]: 11.31% | CVw of Cmax [1, 8]: 15.15% | Cmax [1, 9]: 158 ng/mL | Cmax [1, 10]: 150 ng/mL | half-life [1, 11]: 48.5 h | half-life [1, 12]: 50.5 h | half-life [1, 13]: 50.3 h | Tmax [1, 14]: 48 h | Tmax [1, 15]: 48 h | Tmax [1, 16]: 48 h | Tmax [1, 17]: 48 h | Ratio of geometric means (treatment A/B; 90% CI) of AUC0‐t [2]: 0.9970 (0.9651, 1.0300) | Ratio of geometric means (treatment A/B; 90% CI) of AUC0‐∞ [2]: 0.9936 (0.9619, 1.0264) | Ratio of geometric means (treatment A/B; 90% CI) of Cmax [2]: 1.0198 (0.9819, 1.0591) | CVw of AUC0‐t [2]: 7.93% | CVw of AUC0‐∞ [2]: 7.91% | CVw of Cmax [2]: 9.24% | Tmax [2, 18]: 48.00 (24.0–72.1) h | Tmax ([2]; human, plasma, oral): 48 h | Cmax ([2]; human, plasma, oral): 163 ng/mL | half-life [2, 19]: 49.4 h | half-life [2, 20]: 50.4 h | stability in plasma samples at room‐temperature [3]: at least 3 days | stability in plasma samples, freeze/thaw cycles [3]: at least 3 freeze/thaw cycles | stability in plasma samples, storage at −20°C [3]: ≥ 36 months

CCCNS(=O)(=O)Nc1ncnc(OCCOc2ncc(Br)cn2)c1-c1ccc(Br)cc1 [Macitentan, macitentan]
Geometric means ratio (treatment A/B; 90% CI) of AUC0‐t [1, 5]: 0.9815 (0.9527, 1.0113) | Geometric means ratio (treatment A/B; 90% CI) of AUC0‐∞ [1, 5]: 0.9818 (0.9537, 1.0109) | Geometric means ratio (treatment A/B; 90% CI) of Cmax [1, 5]: 1.0045 (0.9631, 1.0478) | CVw of AUC0‐t [1, 6]: 9.54% | CVw of AUC0‐∞ [1, 6]: 9.31% | CVw of Cmax [1, 6]: 13.50% | AUC higher after FDC‐2 than after free combination ([1]; Group 2): approximately 10% | Cmax higher after FDC‐2 than after free combination ([1]; Group 2): approximately 19% | Geometric means ratio (treatment A/B; 90% CI) of AUC0‐t [1, 7]: 1.1014 (1.0652, 1.1389) | Geometric means ratio (treatment A/B; 90% CI) of AUC0‐∞ [1, 7]: 1.0981 (1.0641, 1.1332) | Geometric means ratio (treatment A/B; 90% CI) of Cmax [1, 7]: 1.1901 (1.1374, 1.2451) | CVw of AUC0‐t [1, 8]: 10.80% | CVw of AUC0‐∞ [1, 8]: 10.16% | CVw of Cmax [1, 8]: 14.64% | AUC ([1]; human, plasma, oral, AUC0‐t, Group 1, Treatment A FDC‐1, geometric mean (95% CI)): 4320 ng·h/mL | AUC ([1]; human, plasma, oral, AUC0‐t, Group 1, Treatment B free combination (US‐sourced tadalafil), geometric mean (95% CI)): 4400 ng·h/mL | AUC ([1]; human, plasma, oral, AUC0‐t, Group 2, Treatment A FDC‐2, geometric mean (95% CI)): 4740 ng·h/mL | AUC ([1]; human, plasma, oral, AUC0‐t, Group 2, Treatment B free combination (US‐sourced tadalafil), geometric mean (95% CI)): 4300 ng·h/mL | AUC ([1]; human, plasma, oral, AUC0‐∞, Group 1, Treatment A FDC‐1, geometric mean (95% CI)): 4430 ng·h/mL | AUC ([1]; human, plasma, oral, AUC0‐∞, Group 1, Treatment B free combination (US‐sourced tadalafil), geometric mean (95% CI)): 4510 ng·h/mL | AUC ([1]; human, plasma, oral, AUC0‐∞, Group 2, Treatment A FDC‐2, geometric mean (95% CI)): 4830 ng·h/mL | AUC ([1]; human, plasma, oral, AUC0‐∞, Group 2, Treatment B free combination (US‐sourced tadalafil), geometric mean (95% CI)): 4390 ng·h/mL | Cmax [1, 9]: 169 ng/mL | Cmax [1, 10]: 163 ng/mL | half-life [1, 21]: 13.8 h | half-life [1, 11]: 14 h | half-life [1, 12]: 13.8 h | half-life [1, 13]: 14.4 h | Tmax [1, 14]: 9 h | Tmax [1, 15]: 9 h | Tmax [1, 16]: 9 h | Tmax [1, 17]: 9 h | Ratio of geometric means (treatment A/B; 90% CI) of AUC0‐t [2]: 1.0038 (0.9677, 1.0413) | Ratio of geometric means (treatment A/B; 90% CI) of AUC0‐∞ [2]: 1.0015 (0.9675, 1.0367) | Ratio of geometric means (treatment A/B; 90% CI) of Cmax [2]: 1.0608 (1.0014, 1.1238) | CVw of AUC0‐t [2]: 8.94% | CVw of AUC0‐∞ [2]: 8.42% | CVw of Cmax [2]: 14.10% | Tmax [2, 18]: 9.00 (4.2–24.0) h | Tmax ([2]; human, plasma, oral): 9 h | AUC ([2]; human, plasma, oral, AUC0‐t, Treatment A FDC (FDC‐2)): 5810 ng·h/mL | AUC ([2]; human, plasma, oral, AUC0‐t, Treatment B free combination (EU‐sourced tadalafil)): 5790 ng·h/mL | AUC ([2]; human, plasma, oral, AUC0‐∞, Treatment A FDC (FDC‐2)): 5890 ng·h/mL | AUC ([2]; human, plasma, oral, AUC0‐∞, Treatment B free combination (EU‐sourced tadalafil)): 5880 ng·h/mL | Cmax ([2]; human, plasma, oral): 175 ng/mL | half-life [2, 19]: 16.1 h | half-life [2, 20]: 16.1 h | tolerability [4]: well tolerated | stability in plasma samples at room‐temperature [3]: at least 3 days | stability in plasma samples, freeze/thaw cycles [3]: at least 3 freeze/thaw cycles | stability in plasma samples, storage at −20°C [3]: ≥ 36 months

CN1CC(=O)N2[C@H](c3ccc4c(c3)OCO4)c3[nH]c4ccccc4c3C[C@@H]2C1=O [Tadalafil, tadalafil]
lower bound of the 90% CI of the geometric mean ratio of Cmax ([1]; FDC‐1 vs free combination, bioequivalence limits 0.8000–1.2500): 0.7167 | AUC lower after FDC‐1 than after free combination ([1]; Group 1): ~8% | Cmax lower after FDC‐1 than after free combination ([1]; Group 1): approximately 24% | Geometric means ratio (treatment A/B; 90% CI) of AUC0‐t [1, 5]: 0.9151 (0.8687, 0.9639) | Geometric means ratio (treatment A/B; 90% CI) of AUC0‐∞ [1, 5]: 0.9172 (0.8707, 0.9662) | Geometric means ratio (treatment A/B; 90% CI) of Cmax [1, 5]: 0.7588 (0.7167, 0.8034) | CVw of AUC0‐t [1, 6]: 16.71% | CVw of AUC0‐∞ [1, 6]: 16.70% | CVw of Cmax [1, 6]: 18.38% | t1/2 ([1]; Group 1, Treatment B free combination (US‐sourced tadalafil), geometric mean (95% CI)): 18.066 (16.472, 19.815) h | Tmax ([1]; Group 1, Treatment B free combination (US‐sourced tadalafil)): 3.00 (1.0–5.0) h | Geometric means ratio (treatment A/B; 90% CI) of AUC0‐t [1, 7]: 0.9764 (0.9293, 1.0259) | Geometric means ratio (treatment A/B; 90% CI) of AUC0‐∞ [1, 7]: 0.9765 (0.9293, 1.0260) | Geometric means ratio (treatment A/B; 90% CI) of Cmax [1, 7]: 0.9576 (0.9063, 1.0118) | CVw of AUC0‐t [1, 8]: 16.01% | CVw of AUC0‐∞ [1, 8]: 16.02% | CVw of Cmax [1, 8]: 17.86% | Cmax [1, 9]: 385 ng/mL | Cmax [1, 10]: 490 ng/mL | half-life [1, 21]: 18.4 h | half-life [1, 12]: 18.1 h | half-life [1, 13]: 18.5 h | Tmax [1, 14]: 4 h | Tmax [1, 15]: ~3 h | Tmax [1, 16]: 3 h | Tmax [1, 17]: 3 h | Ratio of geometric means (treatment A/B; 90% CI) of AUC0‐t [2]: 1.0040 (0.9584, 1.0517) | Ratio of geometric means (treatment A/B; 90% CI) of AUC0‐∞ [2]: 1.0047 (0.9591, 1.0525) | Ratio of geometric means (treatment A/B; 90% CI) of Cmax [2]: 0.9015 (0.8413, 0.9661) | CVw of AUC0‐t [2]: 11.35% | CVw of AUC0‐∞ [2]: 11.34% | CVw of Cmax [2]: 16.96% | Tmax [2, 18]: 1.75 (1.0–5.0) h | Cmax ([2]; human, plasma, oral): 539 ng/mL | half-life [2, 19]: 23.3 h | half-life [2, 20]: 22.6 h | Tmax ([2]; human, plasma, oral, tmax, Treatment A FDC (FDC‐2), median (range)): 2 h | tolerability [4]: well tolerated | stability in plasma samples at room‐temperature [3]: at least 6 hours | stability in plasma samples, freeze/thaw cycles [3]: ≥ 3 freeze/thaw cycles
